Experimental data taken from ChEMBL document CHEMBL4715736, “Identification of anticancer agents based on the thieno[2,3-b]pyridine and 1H-pyrazole molecular scaffolds” (2016).

Assays:
Assay type in all cases: functional
Details in all cases: read-out: Activity
KM12 = assay: Growth inhibition of human KM12 cells assessed as cell growth at 10 uM incubated for 48 hrs by sulforhodamine B assay relative to control
Method in brief: (§1)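 Submitted to the NCI Developmental Therapeutics Program for the NCI60 human tumour cell line panel. First screen at a single 10 µM concentration. Read-out is growth relative to untreated control cells set at 100%.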

SNB-19 = assay: Growth inhibition of human SNB-19 cells assessed as cell growth at 10 uM incubated for 48 hrs by sulforhodamine B assay relative to control
Method in brief: (§2)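 Run by the NCI Developmental Therapeutics Program as part of its 60-line human tumour panel. Each compound tested at a single 10 µM dose. Growth expressed as % relative to untreated control cells (100%).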

CCRF-CEM = assay: Growth inhibition of human CCRF-CEM cells assessed as cell growth at 10 uM incubated for 48 hrs by sulforhodamine B assay relative to control
Method in brief: (§3)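 NCI Developmental Therapeutics Program NCI60 panel. Compounds that were active in the 10 µM one-dose screen went on to dose–response testing. Growth at each concentration is expressed relative to untreated control (100%). GI50 (concentration giving 50% of maximal inhibition of proliferation) and TGI (concentration giving total growth inhibition) were derived from the curves.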

DU-145 = assay: Growth inhibition of human DU-145 cells assessed as cell growth at 10 uM incubated for 48 hrs by sulforhodamine B assay relative to control; method in brief: as §3
NCI-H23 = assay: Growth inhibition of human NCI-H23 cells assessed as cell growth at 10 uM incubated for 48 hrs by sulforhodamine B assay relative to control; method in brief: as §1
UO-31 = assay: Growth inhibition of human UO-31 cells assessed as cell growth at 10 uM incubated for 48 hrs by sulforhodamine B assay relative to control; method in brief: as §2
MDA-MB-468 = assay: Growth inhibition of human MDA-MB-468 cells assessed as cell growth at 10 uM incubated for 48 hrs by sulforhodamine B assay relative to control; method in brief: as §1
786-0 = assay: Growth inhibition of human 786-0 cells assessed as cell growth at 10 uM incubated for 48 hrs by sulforhodamine B assay relative to control; method in brief: as §3
LOX IMVI = assay: Growth inhibition of human LOX IMVI cells assessed as cell growth at 10 uM incubated for 48 hrs by sulforhodamine B assay relative to control; method in brief: as §1
M14 = assay: Growth inhibition of human M14 cells assessed as cell growth at 10 uM incubated for 48 hrs by sulforhodamine B assay relative to control; method in brief: as §1
UACC-257 = assay: Growth inhibition of human UACC-257 cells assessed as cell growth at 10 uM incubated for 48 hrs by sulforhodamine B assay relative to control; method in brief: as §2
SN12C = assay: Growth inhibition of human SN12C cells assessed as cell growth at 10 uM incubated for 48 hrs by sulforhodamine B assay relative to control; method in brief: as §2
SK-MEL-5 = assay: Growth inhibition of human SK-MEL-5 cells assessed as cell growth at 10 uM incubated for 48 hrs by sulforhodamine B assay relative to control; method in brief: as §2
IGROV-1 = assay: Growth inhibition of human IGROV-1 cells assessed as cell growth at 10 uM incubated for 48 hrs by sulforhodamine B assay relative to control; method in brief: as §1
OVCAR-8 = assay: Growth inhibition of human OVCAR-8 cells assessed as cell growth at 10 uM incubated for 48 hrs by sulforhodamine B assay relative to control; method in brief: as §2
SF-539 = assay: Growth inhibition of human SF-539 cells assessed as cell growth at 10 uM incubated for 48 hrs by sulforhodamine B assay relative to control; method in brief: as §2
MDA-MB-231 = assay: Growth inhibition of human MDA-MB-231 cells assessed as cell growth at 10 uM incubated for 48 hrs by sulforhodamine B assay relative to control; method in brief: as §1
MOLT-4 = assay: Growth inhibition of human MOLT-4 cells assessed as cell growth at 10 uM incubated for 48 hrs by sulforhodamine B assay relative to control; method in brief: as §1
A549 = assay: Growth inhibition of human A549/ATCC cells assessed as cell growth at 10 uM incubated for 48 hrs by sulforhodamine B assay relative to control; method in brief: as §3
A498 = assay: Growth inhibition of human A498 cells assessed as cell growth at 10 uM incubated for 48 hrs by sulforhodamine B assay relative to control; method in brief: as §3
HOP-92 = assay: Growth inhibition of human HOP-92 cells assessed as cell growth at 10 uM incubated for 48 hrs by sulforhodamine B assay relative to control; method in brief: as §1
UACC-62 = assay: Growth inhibition of human UACC-62 cells assessed as cell growth at 10 uM incubated for 48 hrs by sulforhodamine B assay relative to control; method in brief: as §2
T47D = assay: Growth inhibition of human T47D cells assessed as cell growth at 10 uM incubated for 48 hrs by sulforhodamine B assay relative to control; method in brief: as §2
OVCAR-3 = assay: Growth inhibition of human OVCAR-3 cells assessed as cell growth at 10 uM incubated for 48 hrs by sulforhodamine B assay relative to control; method in brief: as §2
OVCAR-5 = assay: Growth inhibition of human OVCAR-5 cells assessed as cell growth at 10 uM incubated for 48 hrs by sulforhodamine B assay relative to control; method in brief: as §2
SF-295 = assay: Growth inhibition of human SF-295 cells assessed as cell growth at 10 uM incubated for 48 hrs by sulforhodamine B assay relative to control; method in brief: as §2
HOP-62 = assay: Growth inhibition of human HOP-62 cells assessed as cell growth at 10 uM incubated for 48 hrs by sulforhodamine B assay relative to control; method in brief: as §1
Malme-3M = assay: Growth inhibition of human Malme-3M cells assessed as cell growth at 10 uM incubated for 48 hrs by sulforhodamine B assay relative to control; method in brief: as §1
RPMI-8226 = assay: Growth inhibition of human RPMI-8226 cells assessed as cell growth at 10 uM incubated for 48 hrs by sulforhodamine B assay relative to control; method in brief: as §2
U-251 = assay: Growth inhibition of human U-251 cells assessed as cell growth at 10 uM incubated for 48 hrs by sulforhodamine B assay relative to control; method in brief: as §2
RXF 393 = assay: Growth inhibition of human RXF 393 cells assessed as cell growth at 10 uM incubated for 48 hrs by sulforhodamine B assay relative to control; method in brief: as §2
HCC 2998 = assay: Growth inhibition of human HCC 2998 cells assessed as cell growth at 10 uM incubated for 48 hrs by sulforhodamine B assay relative to control; method in brief: as §3
MDA-MB-435 = assay: Growth inhibition of human MDA-MB-435 cells assessed as cell growth at 10 uM incubated for 48 hrs by sulforhodamine B assay relative to control; method in brief: as §1
HL-60(TB) = assay: Growth inhibition of human HL-60(TB) cells assessed as cell growth at 10 uM incubated for 48 hrs by sulforhodamine B assay relative to control
Method in brief: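 Screened by the NCI Developmental Therapeutics Program on its panel of 60 human tumour cell lines. Compounds were first tested at a single 10 µM dose, and compounds active there went to dose-response curves. Growth is expressed relative to untreated control (100%). GI50 (50% of maximal proliferation inhibition) and TGI (total growth inhibition) were derived from the dose-response data.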

SMILES	growth at 10 µM (KM12) [%]	growth at 10 µM (SNB-19) [%]	growth at 10 µM (CCRF-CEM) [%]	growth at 10 µM (DU-145) [%]	growth at 10 µM (NCI-H23) [%]	growth at 10 µM (UO-31) [%]	growth at 10 µM (786-0) [%]	growth at 10 µM (LOX IMVI) [%]	growth at 10 µM (M14) [%]	growth at 10 µM (UACC-257) [%]	growth at 10 µM (SN12C) [%]	growth at 10 µM (SK-MEL-5) [%]	growth at 10 µM (IGROV-1) [%]	growth at 10 µM (OVCAR-8) [%]	growth at 10 µM (SF-539) [%]	growth at 10 µM (MDA-MB-231) [%]	growth at 10 µM (MOLT-4) [%]	growth at 10 µM (A549) [%]	growth at 10 µM (A498) [%]	growth at 10 µM (HOP-92) [%]	further results
Nc1c(C(=O)Nc2ccccc2)sc2nc3c(cc12)CN(Cc1ccccc1)CC3	60	59	84	57	63	41	54	51	64	67	66	49	74	59	9	37	81	55	-17	13	growth at 10 µM (MDA-MB-468): 58%; growth at 10 µM (UACC-62): 57%; growth at 10 µM (T47D): 58%; growth at 10 µM (OVCAR-3): 52%; growth at 10 µM (OVCAR-5): 70%; growth at 10 µM (SF-295): 36%; growth at 10 µM (HOP-62): 26%; growth at 10 µM (Malme-3M): 23%; growth at 10 µM (RPMI-8226): 72%; growth at 10 µM (U-251): 56%; growth at 10 µM (RXF 393): 12%; growth at 10 µM (HCC 2998): 76%; growth at 10 µM (MDA-MB-435): 34%
COc1cccc(NC(=O)c2sc3nc4c(cc3c2N)CN(Cc2ccccc2)CC4)c1	57	35	76	32	43	24	22	27	56	44	52	35	67	28	-18	54	69	22	29	23	growth at 10 µM (MDA-MB-468): 30%; growth at 10 µM (UACC-62): 31%; growth at 10 µM (T47D): 39%; growth at 10 µM (OVCAR-3): 46%; growth at 10 µM (OVCAR-5): 71%; growth at 10 µM (SF-295): 21%; growth at 10 µM (HOP-62): -17%; growth at 10 µM (Malme-3M): 12%; growth at 10 µM (RPMI-8226): 83%; growth at 10 µM (U-251): 21%; growth at 10 µM (RXF 393): 6%; growth at 10 µM (HCC 2998): 49%; growth at 10 µM (MDA-MB-435): 3%
Cc1ccc(S(=O)(=O)n2ccc(-c3ccc(OCCCF)cc3)n2)cc1	95	91.7	75.6	99.3	78.7	66.4	89.6	92.5	94.7	80	80.2	73.5	92.5	87.7	95.2	93.9	73.2	78.8	77	71.8	growth at 10 µM (MDA-MB-468): 44.4%; growth at 10 µM (HL-60(TB)): 107%; growth at 10 µM (UACC-62): 63.9%; growth at 10 µM (T47D): 72.9%; growth at 10 µM (OVCAR-5): 110%; growth at 10 µM (SF-295): 83.7%; growth at 10 µM (HOP-62): 108%; growth at 10 µM (Malme-3M): 101%; growth at 10 µM (RPMI-8226): 72.8%; growth at 10 µM (U-251): 85%; growth at 10 µM (RXF 393): 91.8%; growth at 10 µM (HCC 2998): 93.9%; growth at 10 µM (MDA-MB-435): 91.3%
Cc1cccc(NC(=O)c2sc3nc4c(cc3c2N)C(=O)CCC4)c1	13	29	24	6	28	41.2	15	24	4	37	35	6	-4.52	37	-61	20	42	23	-12.2	35	growth at 10 µM (UACC-62): 14%; growth at 10 µM (T47D): 29%; growth at 10 µM (OVCAR-3): -22%; growth at 10 µM (OVCAR-5): 32%; growth at 10 µM (SF-295): 7%; growth at 10 µM (HOP-62): 8%; growth at 10 µM (Malme-3M): 14%; growth at 10 µM (RPMI-8226): 22%; growth at 10 µM (U-251): 6%; growth at 10 µM (RXF 393): -10%; growth at 10 µM (HCC 2998): 25%; growth at 10 µM (MDA-MB-435): -65%
